Assay results as given in PubChem BioAssay AID686919 (Broad Institute, 2013).
The source made the active and inactive calls.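 How the source made its calls: active means remaining cruzain activity at or below half of the DMSO control at 10 µM, implied only; inactive means remaining activity above half of control.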

Tested on: cruzain (cruzipain) [Trypanosoma cruzi]
Assay: T. cruzi cruzain enzyme activity inhibition – biochemical, dry powder, percent inhibition, mechanism study for T. cruzi phenotypic hit project, dose response (AID 686919)
Details: recombinant cruzain, Z-Phe-Arg-AMC fluorescence rate; at 10 µM (top of the series)
In short: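 Material: purified recombinant cruzain enzyme. Buffer or medium: 100 mM NaOAc pH 5.5, 5 mM DTT, 0.01% Triton X-100. Reagent: fluorogenic substrate Z-Phe-Arg-AMC at 10 µM final. Schedule: 5 min preincubation at room temperature, 3 min kinetic read. Signal: kinetic AMC fluorescence, excitation 355 nm, emission 460 nm. Control set: DMSO vehicle control.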

**Q.** Which remaining cruzain activity (% of DMSO control) does the source give for `CN(C)C(=O)c1cccc(-c2ccc([C@H]3[C@H](CO)N4CCCCN(C(=O)C5CCC5)C[C@@H]34)cc2)c1` here?
**A.** The remaining cruzain activity (% of DMSO control) was 106% (inactive).

**Q.** With `O=C(C1CCC1)N1CCCCN2[C@@H](CO)[C@H](c3ccc(Br)cc3)[C@@H]2C1` as the compound, how does the remaining cruzain activity (% of DMSO control) read?
**A.** The remaining cruzain activity (% of DMSO control) was 133% (inactive).

**Q.** With `CN(C)C(=O)c1cccc(-c2ccc([C@H]3[C@H](CO)N4CCCCN(C(=O)CC5CC5)C[C@@H]34)cc2)c1` as the compound, how does the remaining cruzain activity (% of DMSO control) read?
**A.** Its remaining cruzain activity (% of DMSO control) is 83.3% (inactive).

**Q.** `CN(C)C(=O)c1cccc(-c2ccc([C@H]3[C@H](CO)N4CCCCN(C(=O)C5CCCCC5)C[C@@H]34)cc2)c1` was tested. Which remaining cruzain activity (% of DMSO control) did it give?
**A.** The remaining cruzain activity (% of DMSO control) was 72.3% (inactive).

**Q.** `CN(C)C(=O)c1cccc(-c2ccc([C@H]3[C@H](CO)N4CCCCN(C(=O)C5CC5)C[C@@H]34)cc2)c1` was tested. Which remaining cruzain activity (% of DMSO control) did it give?
**A.** Its remaining cruzain activity (% of DMSO control) is 104% (inactive).
